Assay results from different studies.
Each line is one published result; the experiments were not run side by side.
Target: Serine/threonine-protein kinase DCLK3 (DCLK3, Homo sapiens, UniProt Q9C098)
Residues used in one study (Q9C098 1-648): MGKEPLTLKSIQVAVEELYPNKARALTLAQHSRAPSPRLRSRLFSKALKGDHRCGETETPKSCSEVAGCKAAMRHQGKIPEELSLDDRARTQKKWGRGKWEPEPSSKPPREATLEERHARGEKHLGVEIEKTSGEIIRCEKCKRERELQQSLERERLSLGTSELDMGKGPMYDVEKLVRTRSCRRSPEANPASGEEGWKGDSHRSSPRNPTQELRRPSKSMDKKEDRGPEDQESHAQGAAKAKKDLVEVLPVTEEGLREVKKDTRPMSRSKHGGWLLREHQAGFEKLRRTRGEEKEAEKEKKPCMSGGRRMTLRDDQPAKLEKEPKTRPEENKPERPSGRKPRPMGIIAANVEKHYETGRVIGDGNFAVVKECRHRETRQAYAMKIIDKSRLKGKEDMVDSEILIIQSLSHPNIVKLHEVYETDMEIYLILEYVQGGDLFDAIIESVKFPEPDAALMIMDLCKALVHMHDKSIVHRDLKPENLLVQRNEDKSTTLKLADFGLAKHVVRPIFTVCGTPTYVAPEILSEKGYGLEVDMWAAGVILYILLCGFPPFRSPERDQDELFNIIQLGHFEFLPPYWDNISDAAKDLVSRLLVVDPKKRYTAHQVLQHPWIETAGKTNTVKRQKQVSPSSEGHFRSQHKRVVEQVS

COc1ncc2cc3ccccc3nc2c1C#N  remaining binding (cell-free assay; competition with immobilised ligand; 5 µM): 100%
O=C(c1ccc(Nc2ncc(Cl)c(-c3cc4ccccc4s3)n2)cc1)N1CCC(N2CCCC2)CC1  remaining binding (binding; competition with immobilised ligand; 1 µM): 0.9%
CC1=C(C#N)[C@@H](c2ccc3[nH]nc(C)c3c2)C(C#N)=C(c2ccc(Cl)cc2)N1  remaining binding (cell-free assay; competition with immobilised ligand; 1 µM): 71.3%
CCN1CCN(Cc2ccc(C(=O)Nc3ccc(C)c(Oc4ccc5c(c4)CC(=O)N5)c3)cc2C(F)(F)F)CC1  remaining binding (binding; competition with immobilised ligand; 1 µM): 100%
CN([C@@H]1CCc2c(CC(=O)O)c3ccccc3n2C1)S(=O)(=O)c1ccc(F)cc1  remaining binding (cell-free assay; competition with immobilised ligand; 1 µM): 99%
CN(CCCC(F)(F)F)c1nccc(-c2cnn3ncccc23)n1  remaining binding (binding; 1 µM): 85%
CNC(=O)[C@@H]1CC[C@@H](n2c(-c3ccc4cnccc4c3)nc3ccc(C(=O)NCc4cccc(C(N)=O)c4)cc32)C1  remaining binding (binding; competition with immobilised ligand; 1 µM): 100%
C[C@@H](c1ccc(-n2cnc3c(N)ncnc32)cc1)N1CCc2nn(C)c(Cc3ccccc3)c2C1=O  remaining binding (binding; competition with immobilised ligand; 0.1 µM): 85%
CN(C)c1nccc(-c2cnn3ncccc23)n1  remaining binding (binding; 1 µM): 100%
O=C(c1ccc(Nc2nccc(-c3cc4ccccc4s3)n2)cc1)N1CCC(N2CCCC2)CC1  remaining binding (binding; competition with immobilised ligand; 1 µM): 45%
N[C@@H]1CCN(c2nccc(-c3cnn4ncccc34)n2)C1  remaining binding (binding; 1 µM): 100%
Cc1cnc(Nc2ccc(C(=O)N3CCC(N4CCCC4)CC3)cc2)nc1-c1cc2ccccc2s1  remaining binding (binding; competition with immobilised ligand; 1 µM): 0.5%
Nc1ncc2c(n1)-c1c([nH]c3ccc(C#CC4CC4)cc13)CCCC2  remaining binding (binding; competition with immobilised ligand; 1 µM): 100%
Cn1cc(Cl)c2c(Oc3c(F)cc(Nc4cc(Cl)nc(N)n4)cc3F)ccnc21  remaining binding (cell-free assay; competition with immobilised ligand; 0.1 µM): 89%
O=C(Nc1c[nH]nc1C(=O)NC1CCNCC1)c1cc(F)cc(F)c1  remaining binding (binding; competition with immobilised ligand; 1 µM): 93%
Cc1cnn2ncc(-c3ccnc(N(C)C)n3)c2c1  remaining binding (binding; 1 µM): 93%
COc1ccc2c(c1)O[C@@H](c1ccc(OC)c(OC)c1)C[C@H]2NC(=O)C1(c2ccc3c(c2)OC(F)(F)O3)CC1  remaining binding (cell-free assay; competition with immobilised ligand; 1 µM): 98%
CC1CCCN1c1nccc(-c2cnn3ncccc23)n1 (stereo not drawn)  remaining binding (binding; 1 µM): 100%
O=C(NS(=O)(=O)c1ccc(NCC2CCOCC2)c([N+](=O)[O-])c1)c1ccc(N2CCN(Cc3ccc(C(F)(F)F)cc3-c3ccc(Cl)cc3)CC2)cc1Oc1cnc2[nH]ccc2c1  remaining binding (cell-free assay; competition with immobilised ligand; 1 µM): 93%
C[C@H]1CCN(c2nccc(-c3cnn4ncccc34)n2)C1  remaining binding (binding; 1 µM): 93%
N#CC1(c2ccccn2)CCN(Cc2cc(C(=O)N3CCCC3)c(=O)n3ccccc23)CC1  remaining binding (cell-free assay; competition with immobilised ligand; 1 µM): 100%
